Test [1] concerns Cucumis sativus. In words: Inhibition of root growth of Cucumis sativus at 100 mg/L. The class given is functional. In short, it runs like this:
(§1)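 Seeds of each species were grown in Petri dishes with 10 seeds per dish, at 28 °C, 70–80% RH, 16:8 h light:dark photoperiod and 3000 lx light for 5 days. Root and stem lengths were measured for the 10 seeds and averaged. Each test and its controls were run in three replicates, and the data were given probit analysis.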

The test system of test [2] is Sorghum bicolor. In words: Inhibition of stem growth of Sorghum bicolor at 100 mg/L. The format is functional. In short, it runs like this: as §1
In test [3] the test system is Brassica rapa subsp. oleifera. In words: Inhibition of stem growth of Brassica campestris at 100 mg/L. The class given is functional. In short, it runs like this: as §1
Test [4] relates to Sorghum bicolor. In words: Inhibition of root growth of Sorghum bicolor at 100 mg/L. The format is functional. Put shortly:
as §1

The next test relates to Aphis. In words: Insecticidal activity against Aphis medicagini at 250 mg/L. The class given is functional. Put shortly: (§2)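 Groups of 10 of each species were placed in glass Petri dishes and sprayed with test solution using a Potter sprayer. After air-drying, they were held under normal rearing conditions. Mortality at 72 h was taken from the number and size of live larvae relative to untreated controls.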

Test [5] concerns Radish. In words: Herbicidal activity against Raphanus sativus at 450 g ai/ha in greenhouse in vivo test. The format is functional, organism-based.
Test [6] has as its system Brassica rapa subsp. oleifera. In words: Inhibition of root growth of Brassica campestris at 100 mg/L. The format is functional. In short, it runs like this:
as §1

The test system of test [7] is Echinochloa crus-galli. In words: Inhibition of stem growth of Echinochloa crus-galli at 100 mg/L. The format is functional. In short, it runs like this: as §1
Test [8] has as its system Radish. Kind of test: Inhibition of stem growth of Raphanus sativus at 100 mg/L. The format is functional. In short, it runs like this: as §1
Test [9] has as its system Echinochloa crus-galli. In words: Herbicidal activity against Echinochloa crus-galli at 450 g ai/ha in greenhouse in vivo test. The class given is functional, organism-based.
Test [10] has as its system Echinochloa crus-galli. Kind of test: Inhibition of root growth of Echinochloa crus-galli at 100 mg/L. The class given is functional. Put shortly:
as §1

Test [11] has as its system Triticum aestivum. In words: Inhibition of stem growth of Triticum aestivum at 100 mg/L. The class given is functional. In short, it runs like this: as §1
In test [12] the test system is Triticum aestivum. Kind of test: Herbicidal activity against Triticum aestivum at 450 g ai/ha in greenhouse in vivo test. The class given is functional, organism-based.
For test [13], the system named is Brassica rapa subsp. oleifera. In words: Herbicidal activity against Brassica campestris at 450 g ai/ha in greenhouse in vivo test. The class given is functional, organism-based.
Test [14] relates to Cucumis sativus. Kind of test: Herbicidal activity against Cucumis sativus at 450 g ai/ha in greenhouse in vivo test. The class given is functional, organism-based.
The test system of test [15] is Cucumis sativus. Kind of test: Inhibition of stem growth of Cucumis sativus at 100 mg/L. The format is functional. In short, it runs like this: as §1
For the next test, the system named is Tetranychus cinnabarinus. In words: Insecticidal activity against Tetranychus cinnabarinus at 250 mg/L. The format is functional. In short, it runs like this:
as §2

Test [16] deals with Sorghum bicolor. In words: Herbicidal activity against Sorghum bicolor at 450 g ai/ha in greenhouse in vivo test. The format is functional, organism-based.
The subject of test [17] is Radish. Kind of test: Inhibition of root growth of Raphanus sativus at 100 mg/L. The format is functional. Put shortly: as §1
In test [18] the test system is Triticum aestivum. In words: Inhibition of root growth of Triticum aestivum at 100 mg/L. The class given is functional. In short, it runs like this: as §1

Calls of active or inactive are those of the source. No cut-off for these calls is given here.

This passage reports inhibition and Activity results from ChEMBL document CHEMBL1142895, “Discovery of a new insecticide lead by optimizing a target-diverse scaffold: tetrazolinone derivatives” (2007).

The term inhibition denotes the drop in the measured response relative to a control, in per cent. On to `CCCSc1nnc(Cn2nnn(-c3ccc(Cl)cc3)c2=O)s1`, for which the inhibition at 100 µg/mL amounted to 50% in the test on Cucumis sativus [1]; 0% in the test on Sorghum bicolor [2]; 60% in test [3]; 80% in the test with Sorghum bicolor [4]; 70% in [6]; 80% with Echinochloa crus-galli [7]. The inhibition at 100 µg/mL was determined as 70% in the test with Radish [8]; 80% in the test with Echinochloa crus-galli [10]; 70% in the test with Triticum aestivum [11]; 70% in the test on Cucumis sativus [15]; 70% in the test with Radish [17]; 70% with Triticum aestivum [18]. The Activity in the test on Aphis and in the test on Tetranychus cinnabarinus was 0% throughout. In addition, the result (with Radish [5]; in the test with Echinochloa crus-galli [9]; in the test with Triticum aestivum [12]; in test [13]; in the test on Cucumis sativus [14]; in the test with Sorghum bicolor [16]) was inactive.
In the case of `C=CCn1nnn(-c2ccccc2Cl)c1=O`, the inhibition at 100 µg/mL in the test on Cucumis sativus [1] was 0%; in the test with Sorghum bicolor [2], 0%; in test [3] it was 60%; in the test on Sorghum bicolor [4], 0%; in test [6], 0%; in the test with Echinochloa crus-galli [7], 0%. In addition, the inhibition at 100 µg/mL was found to be 0% in the test with Radish [8]; 0% with Echinochloa crus-galli [10]; 50% in the test on Triticum aestivum [11]; 60% in the test on Cucumis sativus [15]; 0% in the test on Radish [17]; 50% in the test with Triticum aestivum [18]. Moreover, the Activity in the test on Aphis worked out at 1.7%; in the test on Tetranychus cinnabarinus it was 98.6%. Further, the outcome (in the test with Echinochloa crus-galli [9]; with Triticum aestivum [12]; in test [13]; in the test with Cucumis sativus [14]; in the test with Sorghum bicolor [16]) was inactive.
`CSc1nnc(Cn2nnn(-c3ccc(Cl)cc3)c2=O)s1`: the inhibition at 100 µg/mL was found to be 40% in the test with Cucumis sativus [1]; 40% in the test with Sorghum bicolor [2]; 70% in test [3]; 60% in the test on Sorghum bicolor [4]; 0% in test [6]; 0% in the test on Echinochloa crus-galli [7]. In addition, the inhibition at 100 µg/mL in the test with Radish [8] was determined as 50%; with Echinochloa crus-galli [10], 30%; with Triticum aestivum [11] it was 50%; with Cucumis sativus [15] it was 60%; in the test on Radish [17], 50%; with Triticum aestivum [18], 60%. The Activity was found to be 5.7% with Aphis and 0% in the test on Tetranychus cinnabarinus. In addition, the result (with Radish [5]; in the test with Echinochloa crus-galli [9]; in the test on Triticum aestivum [12]; in test [13]; in the test on Cucumis sativus [14]; in the test with Sorghum bicolor [16]) was inactive.
For the compound `C=CCSc1nnc(Cn2nnn(-c3ccc(Cl)cc3)c2=O)o1`, the inhibition at 100 µg/mL in the test on Cucumis sativus [1] was determined as 60%; in the test with Sorghum bicolor [2], 0%; in test [3], 70%; with Sorghum bicolor [4], 0%; in test [6], 80%; in the test on Echinochloa crus-galli [7], 0%. The inhibition at 100 µg/mL with Radish [8] amounted to 60%; with Echinochloa crus-galli [10], 0%; in the test with Triticum aestivum [11], 0%; in the test with Cucumis sativus [15] it was 50%; in the test with Radish [17], 60%; in the test on Triticum aestivum [18], 0%. The Activity was 5% with Aphis and 96.8% with Tetranychus cinnabarinus. In addition, the outcome (in the test with Radish [5]; in the test on Echinochloa crus-galli [9]; in the test on Triticum aestivum [12]; in [13]; with Cucumis sativus [14]; in the test with Sorghum bicolor [16]) was inactive.
As to `CC(C)(C)c1ccc(CSc2cnn(C(C)(C)C)c(=O)c2Cl)cc1` [PYRIDABEN], the Activity with Tetranychus cinnabarinus is recorded as 100%.
